Measured values reported in ChEMBL document CHEMBL1138063, “Imidazole-dioxolane compounds as isozyme-selective heme oxygenase inhibitors” (J Med Chem, 2006).

Key:
Heme oxygenase 2 [1] = target: T1, Heme oxygenase 2 (Rattus norvegicus, UniProt P23711); assay: Inhibition of Sprague-Dawley rat brain HO2
T1 sequence (P23711 whole entry): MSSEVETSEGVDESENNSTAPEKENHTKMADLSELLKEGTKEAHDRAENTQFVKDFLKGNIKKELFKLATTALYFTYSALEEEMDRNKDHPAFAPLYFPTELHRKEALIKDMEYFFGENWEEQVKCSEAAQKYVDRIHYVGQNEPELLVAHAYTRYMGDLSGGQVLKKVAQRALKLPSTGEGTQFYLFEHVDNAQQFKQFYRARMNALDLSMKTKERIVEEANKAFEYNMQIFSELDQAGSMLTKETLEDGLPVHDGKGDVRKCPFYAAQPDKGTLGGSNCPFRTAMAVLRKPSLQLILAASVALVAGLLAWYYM
Procedure, shortened: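 HO-2 source: Sprague-Dawley rat brain microsomes prepared by differential centrifugation. Compound (HCl salt) at 0.1–100 µM final was preincubated 10 min at 37 °C with 50 µM methemalbumin and 1 mg/mL protein in 100 mM phosphate pH 7.4. NADPH (1 mM final) was added and the mix incubated 15 min at 37 °C, then frozen on dry ice. CO was measured by GC, minus no-NADPH blanks. IC50 from sigmoidal fits, 2–3 replicate curves.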

Nitric oxide synthase 1 = Nitric oxide synthase 1 (Rattus norvegicus, UniProt P29476); assay: Inhibition of rat brain nNOS
Procedure, shortened: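 nNOS in rat brain cytosolic fraction, read as conversion of 14C-L-arginine to 14C-L-citrulline. Activity at several inhibitor concentrations was expressed as % of the uninhibited control. IC50 came from a nonlinear sigmoidal dose–response fit, with two or three replicate curves per compound.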

[2] = Inhibition of rat liver CYP3A1/3A2; assay type: ADME, tissue-based
Procedure, shortened: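 CYP3A1/3A2 in rat liver microsomes, measured as erythromycin N-demethylase activity by spectrophotometric formaldehyde determination. Remaining activity was taken as % of control across inhibitor concentrations. IC50 came from a sigmoidal nonlinear regression, with two or three replicate curves.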

Cytochrome P450 2E1 = Cytochrome P450 2E1 (Rattus norvegicus, UniProt P05182); assay: Inhibition of rat liver CYP2E1; assay type: ADME, tissue-based
Procedure, shortened: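 Rat liver microsomal CYP2E1 activity was read as p-nitrophenol hydroxylation, by spectrophotometric measurement of 4-nitrocatechol. Activity at several inhibitor concentrations (HCl salts) was expressed as percent of control. IC50 came from a nonlinear sigmoidal dose-response fit of each of two or three replicate curves.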

Heme oxygenase 1 = target: T2, Heme oxygenase 1 (Homo sapiens, UniProt P09601); assay: Inhibition of human spleen HO1
T2 sequence (P09601 whole entry): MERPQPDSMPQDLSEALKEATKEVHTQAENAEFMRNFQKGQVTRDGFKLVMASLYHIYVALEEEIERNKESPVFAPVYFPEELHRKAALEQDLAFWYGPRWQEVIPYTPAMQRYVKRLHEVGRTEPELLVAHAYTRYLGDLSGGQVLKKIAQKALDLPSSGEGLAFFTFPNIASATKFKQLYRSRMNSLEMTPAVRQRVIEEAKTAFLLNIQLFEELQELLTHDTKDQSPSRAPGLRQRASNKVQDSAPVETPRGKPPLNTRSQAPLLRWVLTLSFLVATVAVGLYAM
Procedure, shortened: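 HO-1 in human spleen microsomes. Heme was given as 50 µM methemalbumin in 100 mM phosphate buffer (pH 7.4) with 1 mg/mL protein. Inhibitor (0.1–100 µM final) was preincubated 10 min at 37 °C, then 1 mM NADPH was added for 15 min at 37 °C. Blanks lacking NADPH were subtracted. Reactions were stopped on dry ice and CO was measured by GC. IC50 came from sigmoidal fits of % control, from 2–3 replicate curves.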

Heme oxygenase 2 [3] = target: T1, Heme oxygenase 2; assay: Inhibition of rat liver HO2
Procedure, shortened: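 HO-2 source: rat liver microsomes. Heme was presented as methemalbumin (50 µM) with 1 mg/mL protein in 100 mM phosphate pH 7.4. Compound (HCl salt) was preincubated 10 min at 37 °C, then NADPH (1 mM final) was added for 15 min at 37 °C. CO was measured by GC, minus no-NADPH blanks. IC50 from sigmoidal fits of replicate curves.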

[4] = target: Soluble guanylate cyclase (Rattus norvegicus); assay: Inhibition of rat lung sGC

Nitric oxide synthase 1, sequence (P29476 whole entry): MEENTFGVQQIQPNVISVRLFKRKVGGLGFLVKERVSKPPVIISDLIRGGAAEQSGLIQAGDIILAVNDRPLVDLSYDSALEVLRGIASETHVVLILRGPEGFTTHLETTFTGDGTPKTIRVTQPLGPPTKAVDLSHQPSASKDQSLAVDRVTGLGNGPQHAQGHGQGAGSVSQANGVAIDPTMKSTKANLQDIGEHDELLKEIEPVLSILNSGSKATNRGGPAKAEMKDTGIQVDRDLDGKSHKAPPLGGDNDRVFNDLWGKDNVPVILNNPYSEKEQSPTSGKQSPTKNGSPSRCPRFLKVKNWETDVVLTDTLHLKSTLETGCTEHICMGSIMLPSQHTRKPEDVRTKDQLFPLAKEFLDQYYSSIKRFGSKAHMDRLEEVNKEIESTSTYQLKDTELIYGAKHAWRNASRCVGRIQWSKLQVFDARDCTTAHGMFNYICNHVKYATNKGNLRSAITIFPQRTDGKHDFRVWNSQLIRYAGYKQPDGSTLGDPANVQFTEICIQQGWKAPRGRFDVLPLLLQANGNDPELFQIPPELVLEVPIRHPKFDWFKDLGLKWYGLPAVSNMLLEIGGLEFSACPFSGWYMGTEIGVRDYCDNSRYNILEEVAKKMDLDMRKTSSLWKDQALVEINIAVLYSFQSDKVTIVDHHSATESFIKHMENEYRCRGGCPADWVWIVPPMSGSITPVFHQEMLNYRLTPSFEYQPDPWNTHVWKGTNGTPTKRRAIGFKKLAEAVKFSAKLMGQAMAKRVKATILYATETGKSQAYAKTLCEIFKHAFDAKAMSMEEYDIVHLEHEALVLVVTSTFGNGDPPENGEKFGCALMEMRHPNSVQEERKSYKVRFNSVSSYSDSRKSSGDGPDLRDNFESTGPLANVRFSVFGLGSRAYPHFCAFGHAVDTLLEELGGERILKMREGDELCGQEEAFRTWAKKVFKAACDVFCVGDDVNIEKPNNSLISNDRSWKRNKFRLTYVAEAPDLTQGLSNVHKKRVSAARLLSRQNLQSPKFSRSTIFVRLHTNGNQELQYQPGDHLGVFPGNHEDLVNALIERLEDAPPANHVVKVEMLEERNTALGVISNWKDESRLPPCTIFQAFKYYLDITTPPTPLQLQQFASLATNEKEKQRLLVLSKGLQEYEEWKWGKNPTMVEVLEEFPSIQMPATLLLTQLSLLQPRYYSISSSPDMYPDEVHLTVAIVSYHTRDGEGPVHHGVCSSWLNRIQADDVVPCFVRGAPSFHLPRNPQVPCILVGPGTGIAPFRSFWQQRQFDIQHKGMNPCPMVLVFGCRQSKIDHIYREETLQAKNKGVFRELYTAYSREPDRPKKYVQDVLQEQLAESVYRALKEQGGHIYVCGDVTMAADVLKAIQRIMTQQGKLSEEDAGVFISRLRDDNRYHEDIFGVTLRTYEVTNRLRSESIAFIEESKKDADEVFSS
Cytochrome P450 2E1, sequence (P05182 whole entry): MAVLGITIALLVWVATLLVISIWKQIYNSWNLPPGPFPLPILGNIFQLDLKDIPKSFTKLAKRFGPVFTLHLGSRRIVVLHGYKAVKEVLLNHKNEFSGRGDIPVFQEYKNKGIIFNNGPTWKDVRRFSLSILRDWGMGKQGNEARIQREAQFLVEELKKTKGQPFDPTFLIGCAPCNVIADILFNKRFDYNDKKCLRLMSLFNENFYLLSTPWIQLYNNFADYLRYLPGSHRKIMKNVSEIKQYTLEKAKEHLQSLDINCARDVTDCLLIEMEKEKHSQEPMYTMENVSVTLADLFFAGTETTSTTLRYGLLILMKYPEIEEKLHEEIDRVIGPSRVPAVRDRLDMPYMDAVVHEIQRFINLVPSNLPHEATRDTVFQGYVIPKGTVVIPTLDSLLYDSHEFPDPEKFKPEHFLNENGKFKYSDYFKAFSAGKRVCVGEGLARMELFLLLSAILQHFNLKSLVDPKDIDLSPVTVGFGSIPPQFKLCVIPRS

C[C@H]1CO[C@](CCc2ccc(Cl)cc2)(Cn2ccnc2)O1
IC50 (Heme oxygenase 2 [1]): > 100 µM | IC50 (Nitric oxide synthase 1): > 500 µM | IC50 [2]: 10 µM | IC50 (Cytochrome P450 2E1): 20 µM

C[C@@H]1CO[C@@](CCc2ccc(Cl)cc2)(Cn2ccnc2)O1
IC50 (Heme oxygenase 1): 1.5 µM | IC50 (Heme oxygenase 2 [3]): 532 µM | IC50 (Nitric oxide synthase 1): 362 µM | IC50 [2]: 3.2 µM | IC50 (Cytochrome P450 2E1): 3.6 µM

Clc1ccc(CCC2(Cn3ccnc3)OCCO2)cc1
IC50 [4]: > 1000 µM | IC50 (Heme oxygenase 2 [1]): > 100 µM | IC50 (Nitric oxide synthase 1): 182 µM | IC50 (Cytochrome P450 2E1): 5 µM

C[C@H]1CO[C@@](CCc2ccc(Cl)cc2)(Cn2ccnc2)O1
IC50 (Nitric oxide synthase 1): 773 µM | IC50 [2]: 8 µM | IC50 (Cytochrome P450 2E1): 6 µM

C[C@@H]1CO[C@](CCc2ccc(Cl)cc2)(Cn2ccnc2)O1
IC50 (Heme oxygenase 2 [1]): > 100 µM | IC50 (Nitric oxide synthase 1): > 500 µM | IC50 [2]: 7 µM | IC50 (Cytochrome P450 2E1): 30 µM

Clc1ccc(CCC2(Cn3ccnc3)SCCS2)cc1
IC50 (Nitric oxide synthase 1): 34 µM | IC50 [2]: 5.9 µM
